Results on 24 compounds are retold here after ChEMBL document CHEMBL1124650, “Structure-activity relationships among methoctramine-related polymethylene tetraamines. Chain-length and substituent effects on M-2 muscarinic receptor blocking activity” (J Med Chem, 1989).

Conditions in all cases: read-out: pA2 (converted)
Assay [1] concerns the target Muscarinic acetylcholine receptor M2 (Cavia porcellus). The assay can be described thus: Antagonist potency against muscarinic receptors was assed by antagonism of carbachol induced inhibition of electrically stimulated guinea pig atria.
Assay [2] addresses T1, Muscarinic acetylcholine receptor M3 (Cavia porcellus, UniProt Q8VH26). The assay can be described thus: Antagonist potency against carbachol induced contractions of isolated guinea pig ileum Muscarinic acetylcholine receptor; Inactive up to 10 uM. Format: functional, tissue-based. The essentials: (§1)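 Mounted in PSS at 37 °C with isotonic recording and 30 min equilibration. Carbachol curves (0.01-10 μM) were run at 30-min intervals, the second serving as control. A repeat curve followed 30 min antagonist incubation. pA2 came from Schild plots constrained to slope -1.0, using three antagonist concentrations each tested ≥5 times.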

The target in assay [3] is Muscarinic acetylcholine receptor M2 (Cavia porcellus). The assay can be described thus: Antagonist potency against carbachol induced inhibition of electrically stimulated guinea pig atria Muscarinic acetylcholine receptor.
In assay [4] the target is T1, Muscarinic acetylcholine receptor M3. The assay can be described thus: (§2) Antagonist potency against carbachol induced contractions of isolated guinea pig ileum Muscarinic acetylcholine receptor. Format: functional, tissue-based. The essentials: as §1
Assay [5] shares this target. Described as §2. Format: functional, tissue-based. The source holds these as a separate data set.
Assay [6] has as its target Muscarinic acetylcholine receptor M2 (Cavia porcellus). The assay can be described thus: Antagonist potency against carbachol induced inhibition of electrically stimulated guinea pig atria Muscarinic acetylcholine receptor. The source holds these as a separate data set.
For assay [7] the target is unchanged. The assay is described as above. This is another data set of the same source.

T1 sequence (Q8VH26 whole entry): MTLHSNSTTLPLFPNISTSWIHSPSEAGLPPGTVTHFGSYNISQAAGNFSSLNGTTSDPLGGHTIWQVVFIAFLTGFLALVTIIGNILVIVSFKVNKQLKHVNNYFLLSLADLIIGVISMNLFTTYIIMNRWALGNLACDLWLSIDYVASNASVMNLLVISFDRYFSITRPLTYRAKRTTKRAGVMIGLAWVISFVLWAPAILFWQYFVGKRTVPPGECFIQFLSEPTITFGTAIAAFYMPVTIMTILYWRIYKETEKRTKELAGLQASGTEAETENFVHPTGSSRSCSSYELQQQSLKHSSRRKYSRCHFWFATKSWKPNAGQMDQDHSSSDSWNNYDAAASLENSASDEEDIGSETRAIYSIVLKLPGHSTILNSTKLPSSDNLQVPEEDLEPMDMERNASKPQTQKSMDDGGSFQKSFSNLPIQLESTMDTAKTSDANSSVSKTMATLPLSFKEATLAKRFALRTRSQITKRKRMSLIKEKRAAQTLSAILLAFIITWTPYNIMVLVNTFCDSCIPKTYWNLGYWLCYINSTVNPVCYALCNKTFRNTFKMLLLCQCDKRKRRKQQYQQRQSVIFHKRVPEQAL

As to `COc1ccccc1CN(C)CCCCCCN(C)CCCCCCCCN(C)CCCCCCN(C)Cc1ccccc1OC`, the Kb is 162 nM in assay [1] and more than 10000 nM in assay [2].

Take `CSc1ccccc1CNCCCCCCNCCCCCCCCNCCCCCCNCc1ccccc1SC`: the values for the Kb in assay [3] and in assay [4] were 26.9 nM and 589 nM, respectively. Take `O=[N+]([O-])c1ccc(CNCCCCCCNCCCCCCCCNCCCCCCNCc2ccc([N+](=O)[O-])cc2)cc1`: the Kb in assay [3] was 95.5 nM; in assay [4], 1320 nM.

Take `COc1ccccc1CNCCCCCCNCCCCCCCCCCCCCNCCCCCCNCc1ccccc1OC`: the Kb was 95.5 nM in assay [3] and 1230 nM in assay [4]. Take `Clc1ccccc1CNCCCCCCNCCCCCCCCNCCCCCCNCc1ccccc1Cl`: the figures for the Kb in assay [3] and in assay [4] were 66.1 nM and 2820 nM, respectively. `COc1ccccc1CNCCCCCCCNCCCCCCCCNCCCCCCCNCc1ccccc1OC`: the Kb was 27.5 nM in assay [3] and 646 nM in assay [4].

For `c1cncc(CNCCCCCCNCCCCCCCCNCCCCCCNCc2cccnc2)c1`, the Kb is 288 nM in assay [1] and 4900 nM in assay [5]. On to `COc1cccc(CNCCCCCCNCCCCCCCCNCCCCCCNCc2cccc(OC)c2)c1`, for which the Kb in assay [3] was 151 nM; in assay [4] it was 3890 nM. The like results for `Fc1ccc(CNCCCCCCNCCCCCCCCNCCCCCCNCc2ccc(F)cc2)cc1` were, in that order, 129 nM and 2400 nM.

For `COc1ccccc1CNCCCCCCNCCCCCCCCCCCNCCCCCCNCc1ccccc1OC`, the values for the Kb in assay [3] and in assay [4] were 37.2 nM and 2290 nM, respectively. Take `COc1ccccc1CNCCCCCCNCCCCCCCCNCCCCCCNCc1ccccc1OC` [METHOCTRAMINE]: in assay [4], the Kb was 832 nM. Turning to `Cc1ccc(CNCCCCCCNCCCCCCCCNCCCCCCNCc2ccc(C)o2)o1`, the Kb in assay [1] is 8.91 nM; in assay [5] it was 708 nM. With `Cc1ccccc1CNCCCCCCNCCCCCCCCNCCCCCCNCc1ccccc1C`, the Kb in assay [3] is 58.9 nM; in assay [4] it was 2000 nM. Turning to `c1coc(CNCCCCCCNCCCCCCCCNCCCCCCNCc2ccco2)c1`, the values for the Kb in assay [6] and in assay [4] were 9.12 nM and 851 nM, respectively. For `COc1ccccc1CNCCCCCCNCCCCCCCCCCCCCCNCCCCCCNCc1ccccc1OC`, in assay [4], the Kb is 1410 nM. Regarding `c1ccc(CNCCCCCCNCCCCCCCCNCCCCCCNCc2ccccc2)cc1`, the Kb in assay [3] was 83.2 nM; in assay [4], 2190 nM. For `Clc1ccc(CNCCCCCCNCCCCCCCCNCCCCCCNCc2ccc(Cl)cc2)cc1`, in that order: 178 nM and 2340 nM. For `COc1ccc(CNCCCCCCNCCCCCCCCNCCCCCCNCc2ccc(OC)cc2)cc1`, in that order: 141 nM and 2750 nM. For `COc1ccccc1CN(C)CCCCCCNCCCCCCCCNCCCCCCN(C)Cc1ccccc1OC`, the Kb was 166 nM in assay [1] and more than 10000 nM in assay [5]. In the case of `COc1ccccc1CNCCCCCCN(C)CCCCCCCCN(C)CCCCCCNCc1ccccc1OC`, the figures for the Kb in assay [1] and in assay [5] were 10.2 nM and 417 nM, respectively.

Turning to `c1ccc(CNCCCCCCNCCCCCCCCNCCCCCCNCc2ccccn2)nc1`, the results for the Kb in assay [1] and in assay [5] were 53.7 nM and 3310 nM, respectively. Turning to `Clc1cccc(CNCCCCCCNCCCCCCCCNCCCCCCNCc2cccc(Cl)c2)c1`, the Kb was 186 nM in assay [7] and 2290 nM in assay [4].

In the case of `COc1ccccc1CNCCCCCNCCCCCCCCNCCCCCNCc1ccccc1OC`, the results for the Kb in assay [3] and in assay [4] were 162 nM and 2450 nM, respectively. On to `Cc1ccc(CNCCCCCCNCCCCCCCCNCCCCCCNCc2ccc(C)cc2)cc1`, for which the Kb in assay [3] was 166 nM; in assay [4] it was 2340 nM.
